These results are taken from article PMC2921709 (ChemMedChem, 2010).

In one test the test system is IGROV. Briefly: MTT growth inhibition, IGROV ovarian cancer cells. The note with it: Homo sapiens, IGROV, 72 h, read-out: GI50 IGROV. It is filed as cell-based, human. The method in brief:
(§1)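 Cells seeded at 8 × 10^3 per well in 96-well plates and held 18 h at 37 °C, 5% CO2. Medium then replaced with test compound in complete medium at various concentrations for 72 h continuous exposure. Viability read by MTT. GI50 is the concentration giving 50% proliferation inhibition, from dose–response curves; mean ± SE of ≥3 independent experiments. Media: leukemia lines in RPMI-1640; solid-tumour lines in DMEM with penicillin G 115 U mL−1, streptomycin and 10% FBS.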

For another test, the system named is RS 4;11. The experiment in a line: MTT growth inhibition, RS 4. It is filed as cell-based, human. The note with it: Homo sapiens, RS4-11, 72 h, read-out: GI50 RS 4;11. In outline:
as §1

Test [1] concerns Bovine brain tubulin (colchicine site). Briefly: Inhibition of [3H]colchicine binding to tubulin. The note with it: tubulin 1 μM, [3H]colchicine 5 μM; for Colchicine Binding Inhibition [%], 5 μM: compound 5 μM.
The subject of test [2] is Jurkat cells. The experiment in a line: Mitochondrial membrane potential. The test is classed as cell-based, human. The note with it: 0.5 and 0.1 μM, 24 and 48 h. In outline:
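After treatment, Jurkat cells were pelleted and resuspended in HBSS containing JC-1, then kept 10 min at 37 °C. They were spun again, taken up in HBSS and read by flow cytometry. Polarised mitochondria give red JC-1 aggregates (590 nm); depolarisation gives green monomers (530 nm).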

The next test concerns Hep G2. Briefly: MTT growth inhibition, HepG2 hepatoma cells. It is filed as cell-based, human. The note with it: Homo sapiens, HepG2, 72 h, read-out: GI50 Hep G2. The method in brief: as §1
Another test has as its system HT-29. Briefly: MTT growth inhibition, HT-29 colon adenocarcinoma cells. It is filed as cell-based, human. The note with it: Homo sapiens, HT-29, 72 h, read-out: GI50 HT-29. The method in brief:
as §1

Another test deals with HL-60. Briefly: MTT growth inhibition, HL-60 promyelocytic leukemia cells. The test is classed as cell-based, human. The note with it: Homo sapiens, HL-60, 72 h, read-out: GI50 HL-60. The method in brief:
as §1

The next test relates to Bcl-2 in Jurkat cells. The experiment in a line: Flow cytometric analysis of Bcl-2 expression. The test is classed as cell-based, human. The note with it: 24 and 48 h, flow cytometry. In outline:
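Jurkat cells incubated with test compound for 24 and 48 h, then pelleted and permeabilised with a Fix&Perm kit. Labelled with FITC-conjugated anti-Bcl-2 monoclonal antibody, washed and analysed by flow cytometry. Mean ± SEM of two independent experiments.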
A general note: Flow cytometry measures light scatter and fluorescence of single cells or particles in a stream.

In a further test the test system is MCF-7. The experiment in a line: MTT growth inhibition, MCF-7 breast adenocarcinoma cells. It is filed as cell-based, human. The note with it: Homo sapiens, MCF7, 72 h, read-out: GI50 MCF-7. In outline: as §1
The test system of the next test is Bovine brain tubulin. The experiment in a line: Inhibition of tubulin polymerization. It is filed as biochemical. The note with it: read-out: Tubulin Assembly IC50; tubulin 10 μM; 20 min incubation; ± SD.
The test system of test [3] is Jurkat cells. Briefly: Flow cytometric cell-cycle analysis. It is filed as cell-based, human. The note with it: for effect on cell-cycle progression (G2/M arrest, in words): 24 h treatment. In outline:
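Jurkat cells in exponential growth, 5 × 10^5 per sample, exposed to test compound at various concentrations for 24 h. Cells fixed in ice-cold 70% ethanol, treated with lysis buffer containing RNase A and 0.1% Triton X-100, then stained with PI. DNA content measured by flow cytometry and phases assigned from DNA histograms. Mean ± SEM of two independent experiments.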

The test system of test [4] is Jurkat cells. Briefly: Annexin V-FITC/PI apoptosis assay. It is filed as cell-based, human. The note with it: 24 h treatment. The method in brief:
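Jurkat cells exposed to test compound at various concentrations for 24 or 48 h, then harvested. Co-labelled with annexin V–FITC and PI and analysed by flow cytometry (excitation 488 nm; emission 525 and 585 nm). Reported as mean percentage of annexin-V-positive cells ± SEM, three independent experiments.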

The subject of test [5] is caspase-3 in Jurkat cells. The experiment in a line: Caspase-3 activation by flow cytometry. It is filed as cell-based, human. The note with it: time- and concentration-dependent.
A further test concerns K562. Briefly: MTT growth inhibition, K562 chronic myelogenous leukemia cells. The test is classed as cell-based, human. The note with it: Homo sapiens, K562, 72 h, read-out: GI50 K562. In outline: as §1
For the next test, the system named is leukemia cells. The experiment in a line: MTT growth inhibition, leukemia cell lines. The note with it: Homo sapiens, 72 h, read-out: GI50, leukemia cells. The test is classed as cell-based, human. The method in brief:
as §1

Test [6] has as its system Jurkat cells. The experiment in a line: Mitochondrial ROS production. It is filed as cell-based, human. The note with it: 24 and 48 h. In outline: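 Jurkat cells treated with test compound for 24 or 48 h, pelleted, then loaded in HBSS with hydroethidine (HE) or H2-DCFDA for 30 min at 37 °C. Cells re-pelleted into HBSS and read by flow cytometry: 488 nm excitation, emission 585 nm (HE) and 530 nm (DCF). Fluorescence intensity given as % of untreated control; mean ± SEM, three independent experiments.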

Another test deals with solid tumor cells. Briefly: MTT growth inhibition, solid tumor cell lines. It is filed as cell-based. The note with it: Homo sapiens, 72 h, read-out: GI50, solid tumor cells. The method in brief:
as §1

For another test, the system named is ML2. The experiment in a line: MTT growth inhibition, ML-2 myeloid leukemia cells. The test is classed as cell-based, human. The note with it: Homo sapiens, ML-2, 72 h, read-out: GI50 ML2. The method in brief:
as §1

A further test has as its system Jurkat. The experiment in a line: MTT growth inhibition, Jurkat T-leukemia cells. The test is classed as cell-based, human. The note with it: Homo sapiens, Jurkat, 72 h, read-out: GI50 Jurkat. In outline:
as §1

Another test relates to ARO. The experiment in a line: MTT growth inhibition, ARO anaplastic thyroid cells. It is filed as cell-based, human. The note with it: Homo sapiens, Thyroid cell, 72 h, read-out: GI50 ARO. The method in brief:
as §1

In another test the test system is HeLa. Briefly: MTT growth inhibition, HeLa cervix carcinoma cells. The test is classed as cell-based, human. The note with it: Homo sapiens, HeLa, 72 h, read-out: GI50 HeLa. In outline: as §1

Regarding `CCOC(=O)CCn1ccc2c3c(=O)cc(-c4ccccc4)[nH]c3ccc21` [Compound 11, Ethyl 3-(9-oxo-7-phenyl-6H-pyrrolo[3,2-f]quinolin-3(9H)-yl)propanoate], the GI50 – broadly, the concentration at which growth is held to half of that of the control – with IGROV turned out to be 620 ± 150 nM; with RS 4;11, 2 ± 0.4 nM; in the test on Hep G2, 520 ± 100 nM; with HT-29, 480 ± 80 nM; in the test on HL-60, 2 ± 0.1 nM; in the test with MCF-7, 580 ± 180 nM. Further, the GI50 in the test on K562 was 190 ± 60 nM; with leukemia cells, 0.5 to 10 nM; in the test on solid tumor cells it was 400 to 1400 nM; in the test with ML2, 5 ± 2 nM; in the test on Jurkat it was 0.5 ± 0.01 nM; in the test with ARO, 550 ± 150 nM. Also, in the test with HeLa, the GI50 was determined as 450 ± 100 nM. The “Colchicine Binding Inhibition [%], 1 μM” value in test [1] (compound 1 μM) is 44 ± 6%. The “Colchicine Binding Inhibition [%], 5 μM” value in test [1] is reported as 75 ± 4%. For the same compound, the “percentage of cells with low ΔΨmt (JC-1), in words” value with Jurkat cells [2] is listed as “significant increase in the percentage of cells with low ΔΨmt”. The “Bcl-2 expression, in words” value with Bcl-2 in Jurkat cells was “decrease Bcl-2 expression”. Moreover, in the test with Bovine brain tubulin, the IC50 (commonly the midpoint of a concentration-inhibition curve) worked out at 750 ± 40 nM. Besides, the G2/M cell population with Jurkat cells [3] (24 h, 0.06 μM, control 9.4 %) is 77%. Also, the S-phase cells with Jurkat cells [3] (24 h, 0.06 μM, control 43 %) was 20%. In the test on Jurkat cells [3] (24 h, 0.06 μM, control 47 %), this compound returned a G1 cells of 3%. In addition, in the test with Jurkat cells [3], the “effect on cell-cycle progression (G2/M arrest, in words)” value is “clear G2/M arrest pattern in a concentration-dependent manner”. The “induction of apoptotic (annexin-V-positive) cells, in words” value in the test on Jurkat cells [4] is “remarkable induction of apoptotic cells”. Also, the “caspase-3 activation, in words” value in test [5] is listed as “activate caspase-3”. The “ROS production (HE, H2-DCFDA), in words” value in the test on Jurkat cells [6] is “induced the production of ROS relative to control cells”.
As to `COc1cc(Cn2ccc3c4c(=O)cc(-c5ccccc5)[nH]c4ccc32)cc(OC)c1OC` [Compound 12, 7-Phenyl-3-(3,4,5-trimethoxybenzyl)-3H-pyrrolo[3,2-f]quinolin-9(6H)-one], the GI50 worked out at 850 ± 200 nM in the test with IGROV; 1 ± 0.1 nM in the test with RS 4;11; 950 ± 150 nM in the test with Hep G2; 450 ± 100 nM with HT-29; 2 ± 0.1 nM with HL-60; 1400 ± 500 nM in the test on MCF-7. For the same compound, the GI50 in the test on K562 is 30 ± 7 nM; with leukemia cells, 0.5 to 10 nM; in the test with solid tumor cells, 400 to 1400 nM; in the test on ML2 it was 10 ± 2 nM; in the test on Jurkat it was 3 ± 0.1 nM; with ARO, 580 ± 150 nM. Further, the concentration for 50% growth inhibition (GI50) in the test on HeLa was 400 ± 50 nM. Moreover, the “Colchicine Binding Inhibition [%], 5 μM” value in [1] is 30 ± 4%. The “Colchicine Binding Inhibition [%], 50 μM” value in [1] (compound 50 μM) turned out to be 56 ± 2%. Besides, the “percentage of cells with low ΔΨmt (JC-1), in words” value in the test on Jurkat cells [2] is “significant increase in the percentage of cells with low ΔΨmt”. Besides, in the test with Bcl-2 in Jurkat cells, the “Bcl-2 expression, in words” value is “decrease Bcl-2 expression”. Besides, the IC50 in the test with Bovine brain tubulin worked out at 1400 ± 200 nM. In addition, in the test with Jurkat cells [3] (24 h, 0.25 μM, control 9.4 %), the “arrest in G2/M phase (cell population)” value was 65%. Further, the “effect on cell-cycle progression (G2/M arrest, in words)” value in the test with Jurkat cells [3] is given as “clear G2/M arrest pattern in a concentration-dependent manner”. In addition, in the test on Jurkat cells [4], the “induction of apoptotic (annexin-V-positive) cells, in words” value is given as “remarkable induction of apoptotic cells”. The “caspase-3 activation, in words” value in test [5] is “activate caspase-3”. Besides, the “ROS production (HE, H2-DCFDA), in words” value with Jurkat cells [6] is recorded as “induced the production of ROS relative to control cells”.
